Results from ChEMBL document CHEMBL3817826, “H2S-Donating Doxorubicins May Overcome Cardiotoxicity and Multidrug Resistance” (J Med Chem, 2016).
Activity calls are given as the source filed them. The calls are words filed in the database; no cut-off is given here.

Legend:
U2OS [1] = assay: Induction of intracellular ROS accumulation in human U2OS cells at 5 uM incubated for 24 hrs by DCFDA-AM probe-based fluorimetrical analysis relative to control; assay type: functional, cell-based
In short: (§1)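 After 24 h at 5 μM, 1×10^6 cells in 0.5 mL PBS were loaded with 5 μM DCFDA-AM for 30 min at 37 °C, spun and resuspended. Fluorescence read at ex 492/em 517 nm, expressed as nmol ROS/mg cell protein. Duplicate, n = 3, mean ± SD.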

H9c2 [2] = assay: Cytotoxicity in rat H9c2 cells […] at 5 uM incubated for 24 hrs in presence of dexrazoxane by LDH release-based spectrofluorimetrical analysis relative to control; assay type: cell-based; conditions: h9c2, 24 h
[3] = Drug uptake in human U2OS/DX30 cells at 5 uM incubated for 24 hrs by fluorimetrical analysis; assay type: ADME, cell-based
In short: (§2)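 Intracellular drug measured after 24 h exposure to 5 μM. Cell lysates read fluorimetrically at ex 475/em 553 nm with cell-free blank subtracted. Converted by calibration curve to nmol drug/mg cell protein. Duplicate, n = 3, mean ± SD.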

U2OS [4] = assay: Induction of intracellular ROS accumulation in human U2OS/DX580 cells at 5 uM incubated for 24 hrs by DCFDA-AM probe-based fluorimetrical analysis relative to control; assay type: functional, cell-based; in short: as §1
[5] = biological target: DNA topoisomerase 2-alpha (Homo sapiens) (UniProt P11388); assay: Inhibition of human topoisomerase 2-mediated DNA cleavage at 5 uM using supercoiled pHOT1 plasmid as substrate by agarose gel electrophoresis
DNA topoisomerase 2-alpha (Homo sapiens), sequence (P11388 whole entry): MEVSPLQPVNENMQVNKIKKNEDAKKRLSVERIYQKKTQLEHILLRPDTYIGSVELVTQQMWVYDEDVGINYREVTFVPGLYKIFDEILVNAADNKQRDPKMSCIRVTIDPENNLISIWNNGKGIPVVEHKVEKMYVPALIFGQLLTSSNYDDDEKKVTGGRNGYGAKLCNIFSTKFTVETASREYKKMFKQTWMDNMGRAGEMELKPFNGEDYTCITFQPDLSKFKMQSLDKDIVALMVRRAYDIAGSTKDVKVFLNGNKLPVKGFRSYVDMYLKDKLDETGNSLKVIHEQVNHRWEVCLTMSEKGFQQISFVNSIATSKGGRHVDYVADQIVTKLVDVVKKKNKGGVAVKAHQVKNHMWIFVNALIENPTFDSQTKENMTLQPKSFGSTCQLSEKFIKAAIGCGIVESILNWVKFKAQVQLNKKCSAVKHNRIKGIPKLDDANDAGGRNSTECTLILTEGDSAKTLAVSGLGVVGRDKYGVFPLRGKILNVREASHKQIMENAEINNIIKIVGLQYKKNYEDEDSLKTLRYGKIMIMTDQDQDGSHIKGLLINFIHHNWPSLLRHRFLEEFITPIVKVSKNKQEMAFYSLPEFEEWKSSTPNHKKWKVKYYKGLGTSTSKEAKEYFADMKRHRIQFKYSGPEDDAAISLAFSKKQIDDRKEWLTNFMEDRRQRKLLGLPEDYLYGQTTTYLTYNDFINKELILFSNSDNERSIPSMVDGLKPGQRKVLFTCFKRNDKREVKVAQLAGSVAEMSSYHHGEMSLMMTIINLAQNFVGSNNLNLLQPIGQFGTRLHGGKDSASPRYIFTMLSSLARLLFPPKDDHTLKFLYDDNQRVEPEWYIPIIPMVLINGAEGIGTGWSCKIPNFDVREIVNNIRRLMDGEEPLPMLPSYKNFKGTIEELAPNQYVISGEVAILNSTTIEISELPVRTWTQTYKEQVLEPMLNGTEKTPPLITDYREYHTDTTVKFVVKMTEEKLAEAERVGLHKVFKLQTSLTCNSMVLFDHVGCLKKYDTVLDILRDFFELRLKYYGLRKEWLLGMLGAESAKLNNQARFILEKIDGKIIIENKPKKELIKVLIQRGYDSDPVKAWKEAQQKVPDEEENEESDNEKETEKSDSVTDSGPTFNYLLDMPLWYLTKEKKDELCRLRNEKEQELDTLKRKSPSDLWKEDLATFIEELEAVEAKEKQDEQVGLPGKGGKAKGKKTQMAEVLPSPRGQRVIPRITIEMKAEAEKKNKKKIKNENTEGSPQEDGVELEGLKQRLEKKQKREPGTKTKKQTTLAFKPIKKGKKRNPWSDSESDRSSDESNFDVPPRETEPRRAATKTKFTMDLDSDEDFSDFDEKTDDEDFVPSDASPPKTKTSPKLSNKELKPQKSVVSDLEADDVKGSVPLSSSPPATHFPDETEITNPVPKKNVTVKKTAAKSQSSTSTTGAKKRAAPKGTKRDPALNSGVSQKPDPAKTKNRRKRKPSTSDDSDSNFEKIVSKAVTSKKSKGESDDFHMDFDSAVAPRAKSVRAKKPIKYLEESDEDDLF

U2OS [6] = assay: Induction of intracellular ROS accumulation in human U2OS/DX30 cells at 5 uM incubated for 24 hrs by DCFDA-AM probe-based fluorimetrical analysis relative to control; assay type: functional, cell-based; in short: as §1
U2OS [7] = assay: Cytotoxicity in human U2OS/DX100 cells at 5 uM incubated for 24 hrs by LDH release-based spectrofluorimetrical analysis; assay type: functional, cell-based
In short: (§3)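 Cells exposed 24 h to 5 μM drug in DMEM with 10% FBS at 37 °C, 5% CO2. Medium spun 12,000 × g 5 min. Cells sonicated in 82.3 mM triethanolamine phosphate-HCl pH 7.6. LDH in medium and lysate followed 6 min at 340 nm. Extracellular LDH reported as % of total dish activity, duplicate, n = 3, mean ± SD.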

U2OS [8] = assay: Activity at PgP in human […] cells assessed as Vmax measured per mg of protein incubated for 20 mins by fluorimetrical analysis; assay type: cell-based
In short: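 U-2OS/DX580 cells exposed 20 min to 0-50 μM drug, washed, intracellular doxorubicin read fluorimetrically; parallel dishes left a further 10 min at 37 °C before reading. Efflux rate (difference, nmol extruded/min/mg cell protein) plotted against initial concentration; Vmax and Km fitted. Means ± SD, n = 3.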

H9c2 [9] = assay: Cytotoxicity in rat H9c2 cells assessed as intracellular ROS accumulation at 5 uM incubated for 24 hrs in presence of hydroxocobalamin by DCFDA-AM probe-based fluorimetrical analysis relative to control; assay type: cell-based; conditions: h9c2, 24 h
In short: (§4)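 H9c2 cells held 24 h with 5 μM drug plus 100 μM hydroxocobalamin, then loaded with 5 μM DCFDA-AM for 30 min at 37 °C. Fluorescence read at 492/517 nm, expressed as nmol ROS/mg protein. Duplicate, n = 3.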

U2OS [10] = assay: Induction of intracellular ROS accumulation in human U2OS/DX100 cells at 5 uM incubated for 24 hrs by DCFDA-AM probe-based fluorimetrical analysis relative to control; assay type: functional, cell-based; in short: as §1
H9c2 [11] = assay: Cytotoxicity in rat H9c2 cells assessed as intracellular ROS accumulation at 5 uM incubated for 24 hrs by DCFDA-AM probe-based fluorimetrical analysis relative to control; assay type: cell-based; conditions: h9c2, 24 h; in short: as §1
H9c2 [12] = assay: Cytotoxicity in rat H9c2 cells at 5 uM incubated for 24 hrs in presence of NAC by LDH release-based spectrofluorimetrical analysis relative to control; assay type: cell-based; conditions: h9c2, 24 h
H9c2 [13] = assay: Drug uptake in rat H9c2 cells at 5 uM incubated for 24 hrs by fluorimetrical analysis; assay type: ADME, cell-based; conditions: h9c2, 24 h; in short: as §2
H9c2 [14] = assay: Cytotoxicity in rat H9c2 cells assessed as reduction in ROS level at 5 uM incubated for 24 hrs in presence of NAC by DCFDA-AM probe-based fluorimetrical analysis; assay type: cell-based; conditions: h9c2, 24 h
U2OS [15] = assay: Cytotoxicity in human U2OS/DX30 cells at 5 uM incubated for 24 hrs by LDH release-based spectrofluorimetrical analysis; assay type: functional, cell-based; in short: as §3
[16] = Drug uptake in human U2OS/DX580 cells at 5 uM incubated for 24 hrs by fluorimetrical analysis; assay type: ADME, cell-based; in short: as §2
[17] = Drug uptake in human U2OS/DX100 cells at 5 uM incubated for 24 hrs by fluorimetrical analysis; assay type: ADME, cell-based; in short: as §2
H9c2 [18] = assay: Cytotoxicity in rat H9c2 cells at 5 uM incubated for 24 hrs by LDH release-based spectrofluorimetrical analysis relative to control; assay type: cell-based; conditions: h9c2, 24 h; in short: as §3
U2OS [19] = assay: Cytotoxicity in human U2OS/DX580 cells at 5 uM incubated for 24 hrs by LDH release-based spectrofluorimetrical analysis; assay type: functional, cell-based; in short: as §3
H9c2 [20] = assay: Cytotoxicity in rat H9c2 cells assessed as reduction in basal ROS level at 5 uM incubated for 24 hrs by DCFDA-AM probe-based fluorimetrical analysis; assay type: cell-based; conditions: h9c2, 24 h; in short: as §1
H9c2 [21] = assay: Cytotoxicity in rat H9c2 cells assessed as reduction in basal ROS level at 5 uM incubated for 24 hrs in presence of hydroxocobalamin by DCFDA-AM probe-based fluorimetrical analysis; assay type: cell-based; conditions: h9c2, 24 h; in short: as §4
U2OS [22] = assay: Increase in doxorubicin accumulation in human U2OS/DX100 cells at 5 uM incubated for 24 hrs by fluorimetrical analysis; assay type: functional, cell-based
H9c2 [23] = assay: Cytotoxicity in rat H9c2 cells at 5 uM coincubated with doxorubicin for 24 hrs in presence of hydroxocobalamin by LDH release-based spectrofluorimetrical analysis relative to control; assay type: cell-based; conditions: h9c2, 24 h
U2OS [24] = assay: Activity at PgP in human U2OS/[…] cells assessed as Vmax for doxorubicin measured per mg of protein incubated for 20 mins by fluorimetrical analysis (reference value: […] +/- […] nmol/min); assay type: cell-based
U2OS [25] = assay: Reduction of doxorubicin-mediated ROS accumulation in human U2OS/DX580 cells at 5 uM incubated for 24 hrs by DCFDA-AM probe-based fluorimetrical analysis relative to control; assay type: functional, cell-based
U2OS [26] = assay: Effect on doxorubicin accumulation in human U2OS/DX580 cells at 5 uM incubated for 24 hrs by fluorimetrical analysis; assay type: functional, cell-based
U2OS [27] = assay: Reduction of doxorubicin-mediated ROS accumulation in human U2OS/DX30 cells at 5 uM incubated for 24 hrs by DCFDA-AM probe-based fluorimetrical analysis relative to control; assay type: functional, cell-based
U2OS [28] = assay: Increase in doxorubicin accumulation in human U2OS/DX30 cells at 5 uM incubated for 24 hrs by fluorimetrical analysis; assay type: functional, cell-based
U2OS [29] = assay: Increase in doxorubicin-mediated cytotoxicity in human U2OS/DX100 cells at 5 uM incubated for 24 hrs by LDH release-based spectrofluorimetrical analysis relative to control; assay type: functional, cell-based; in short: as §3
U2OS [30] = assay: Reduction of doxorubicin-mediated ROS accumulation in human U2OS/DX100 cells at 5 uM incubated for 24 hrs by DCFDA-AM probe-based fluorimetrical analysis relative to control; assay type: functional, cell-based
U2OS [31] = assay: Effect on doxorubicin-mediated cytotoxicity in human U2OS/DX580 cells at 5 uM incubated for 24 hrs LDH release-based spectrofluorimetrical analysis relative to control; assay type: functional, cell-based; in short: as §3
U2OS [32] = assay: Reduction of doxorubicin-mediated cytotoxicity in human U2OS cells at 5 uM incubated for 24 hrs by DCFDA-AM probe-based fluorimetrical analysis relative to control; assay type: functional, cell-based
U2OS [33] = assay: Increase in doxorubicin-mediated cytotoxicity in human U2OS/DX30 cells at 5 uM incubated for 24 hrs by LDH release-based spectrofluorimetrical analysis relative to control; assay type: functional, cell-based; in short: as §3
H9c2 [34] = assay: Cytotoxicity in rat H9c2 cells at 5 uM incubated for 24 hrs in presence of hydroxocobalamin by LDH release-based spectrofluorimetrical analysis relative to control; assay type: cell-based; conditions: h9c2, 24 h
In short: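 H9c2 cardiomyocytes given 5 μM drug for 24 h with 100 μM hydroxocobalamin as H2S scavenger. LDH measured at 340 nm over 6 min in medium and lysate. Extracellular activity taken as % of total, duplicate, n = 3.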

H9c2 [35] = assay: Reduction of doxorubicin-mediated cytotoxicity in rat H9c2 cells at 5 uM incubated for 24 hrs by LDH release-based spectrofluorimetrical analysis relative to control; assay type: functional, cell-based
H9c2 [36] = assay: Effect on doxorubicin accumulation in rat H9c2 cells at 5 uM incubated for 24 hrs by fluorimetrical analysis; assay type: functional, cell-based

COc1cccc2c1C(=O)c1c(O)c3c(c(O)c1C2=O)C[C@@](O)(C(=O)CO)C[C@@H]3O[C@H]1C[C@H](N)[C@H](O)[C@H](C)O1.Cl [DOXORUBICIN HYDROCHLORIDE]
Activity (U2OS [1]): Active
Activity (H9c2 [2]): Toxic
Drug uptake [3]: Not Active
Activity (U2OS [4]): inactive
inhibition [5]: inactive
Activity (U2OS [6]): inactive
Activity (U2OS [7]): inactive
Vmax (U2OS [8]): 24.1 nmol/min/mg
Activity (H9c2 [9]): Toxic
Activity (U2OS [10]): inactive
Activity (H9c2 [11]): Toxic
Activity (H9c2 [12]): Non-toxic
Drug uptake (H9c2 [13]): Active
Activity (H9c2 [14]): Non-toxic
Activity (U2OS [15]): inactive
Drug uptake [16]: Not Active
Drug uptake [17]: Not Active
Activity (H9c2 [18]): Toxic
Activity (U2OS [19]): inactive

O=C(O)c1ccc(-c2ssc(=S)c2-c2ccccc2)cc1
Activity (H9c2 [20]): Non-toxic
Activity (H9c2 [21]): Toxic
Activity (U2OS [22]): Active
Activity (H9c2 [23]): Toxic
Vmax (U2OS [24]): 16 nmol/min/mg
Activity (U2OS [25]): Active
Activity (U2OS [26]): inactive
Activity (U2OS [27]): Active
Activity (U2OS [28]): Active
Activity (U2OS [29]): Active
Activity (U2OS [30]): Active
Activity (U2OS [31]): inactive
Activity (U2OS [32]): Active
Activity (U2OS [33]): Active
Activity (H9c2 [34]): Toxic
Activity (H9c2 [35]): Active
Activity (H9c2 [18]): Non-toxic
Activity (H9c2 [36]): inactive
